Test results reported in ChEMBL document CHEMBL1139880, “Potent and selective agonists of human melanocortin receptor 5: cyclic analogues of alpha-melanocyte-stimulating hormone” (J Med Chem, 2007).
Starred links: 1 amine or outer side, 2 acyl side, 3 side chain; linkers in the order of their positions; H or OH if unused. Positions of bridges follow the written chain, without caps; N, C: chain ends. Non-standard residues stand in square brackets, D forms with d. Residues, ends and D or L forms follow the SMILES beside them. X4 = O=C([C@H](CC1CCC(C2CCCCC2)CC1)N[*:1])[*:2]; X3 = O=C([C@H]1CC2CCCCC2N1[*:1])[*:2]; Pip = O=C(O)[C@@H]1CCCCN1; Nle = CCCC[C@H](N)C(=O)O

How the values were obtained:
Melanocortin receptor 4 [1] = molecular target: T1, Melanocortin receptor 4 (Homo sapiens, UniProt P32245); assay: Agonist activity at human MC4R expressed in CHO cells assessed as cAMP accumulation at […] relative to [125I]NDPalphaMSH; type: functional, cell-based; details: filed as partial agonist
T1 sequence (P32245 whole entry): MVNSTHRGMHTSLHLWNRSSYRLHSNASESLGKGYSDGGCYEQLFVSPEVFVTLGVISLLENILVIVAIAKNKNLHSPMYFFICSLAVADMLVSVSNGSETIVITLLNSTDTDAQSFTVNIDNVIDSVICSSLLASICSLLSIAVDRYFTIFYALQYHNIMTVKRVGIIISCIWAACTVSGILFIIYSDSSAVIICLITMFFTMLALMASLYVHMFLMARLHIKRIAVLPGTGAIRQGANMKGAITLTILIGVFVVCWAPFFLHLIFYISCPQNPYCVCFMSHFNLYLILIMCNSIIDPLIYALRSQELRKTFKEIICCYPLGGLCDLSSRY

Homo sapiens [2] = species on record: Homo sapiens; assay: Selectivity for human cloned MC5R over human cloned MC1bR
Homo sapiens [3] = species on record: Homo sapiens; assay: Selectivity for human cloned MC5R over human cloned MC3R
[4] = molecular target: Melanocortin receptor (M4 and M5) (Homo sapiens) (UniProt P32245+P33032); assay: Selectivity for human cloned MC5R over human cloned MC4R; type: protein assay
Chain of Melanocortin receptor (M4 and M5) (Homo sapiens) (P32245 whole entry, looked up): as the sequence (P32245 whole entry) above
Chain of Melanocortin receptor (M4 and M5) (Homo sapiens) (P33032 whole entry, looked up): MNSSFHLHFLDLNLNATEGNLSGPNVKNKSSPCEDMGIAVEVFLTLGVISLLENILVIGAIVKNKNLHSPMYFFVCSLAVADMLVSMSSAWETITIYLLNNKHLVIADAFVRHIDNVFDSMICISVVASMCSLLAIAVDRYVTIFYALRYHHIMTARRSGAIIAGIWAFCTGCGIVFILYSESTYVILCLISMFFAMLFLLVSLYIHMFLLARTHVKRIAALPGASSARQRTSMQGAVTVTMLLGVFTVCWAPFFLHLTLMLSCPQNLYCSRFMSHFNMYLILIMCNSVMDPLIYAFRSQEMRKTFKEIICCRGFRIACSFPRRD

Melanocortin receptor 4 [5] = molecular target: T1, Melanocortin receptor 4; assay: Agonist activity at human MC4R expressed in CHO cells assessed as cAMP accumulation at 1 uM relative to [125I]NDPalphaMSH; type: functional, cell-based
Melanocortin receptor 3 [6] = molecular target: T2, Melanocortin receptor 3 (Homo sapiens, UniProt P41968); assay: Agonist activity at human MC3R expressed in CHO cells assessed as cAMP accumulation at 2 uM relative to [125I]NDPalphaMSH; type: functional, cell-based
T2 sequence (P41968 whole entry): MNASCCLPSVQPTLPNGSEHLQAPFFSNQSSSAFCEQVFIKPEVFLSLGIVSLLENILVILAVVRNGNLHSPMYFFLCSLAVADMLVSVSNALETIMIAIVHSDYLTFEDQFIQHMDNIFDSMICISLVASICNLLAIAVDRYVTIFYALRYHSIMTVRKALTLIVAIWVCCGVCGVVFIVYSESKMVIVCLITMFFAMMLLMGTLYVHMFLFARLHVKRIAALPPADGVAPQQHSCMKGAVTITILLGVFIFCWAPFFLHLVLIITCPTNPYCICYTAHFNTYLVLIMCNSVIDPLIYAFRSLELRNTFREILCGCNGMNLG

Melanocortin receptor 4 [7] = molecular target: T1, Melanocortin receptor 4; assay: Agonist activity at human MC4R expressed in CHO cells assessed as cAMP accumulation at 2 uM relative to [125I]NDPalphaMSH; type: functional, cell-based; details: filed as partial agonist
Melanocortin receptor 3 [8] = molecular target: T2, Melanocortin receptor 3; assay: Agonist activity at human MC3R expressed in CHO cells assessed as cAMP accumulation at 5 uM relative to [125I]NDPalphaMSH; type: functional, cell-based
Melanocortin receptor 4 [9] = molecular target: T1, Melanocortin receptor 4; assay: Agonist activity at human MC4R expressed in CHO cells assessed as cAMP accumulation at 5 uM relative to [125I]NDPalphaMSH; type: functional, cell-based; details: filed as agonist
[10] = molecular target: T3, Melanocyte-stimulating hormone receptor (Homo sapiens, UniProt Q01726); assay: Agonist activity at human melanocortin receptor 1b expressed in CHO cells assessed as cAMP accumulation relative to [125I]NDPalphaMSH; type: functional, cell-based
Target sequence in this assay (Q01726 whole entry, looked up): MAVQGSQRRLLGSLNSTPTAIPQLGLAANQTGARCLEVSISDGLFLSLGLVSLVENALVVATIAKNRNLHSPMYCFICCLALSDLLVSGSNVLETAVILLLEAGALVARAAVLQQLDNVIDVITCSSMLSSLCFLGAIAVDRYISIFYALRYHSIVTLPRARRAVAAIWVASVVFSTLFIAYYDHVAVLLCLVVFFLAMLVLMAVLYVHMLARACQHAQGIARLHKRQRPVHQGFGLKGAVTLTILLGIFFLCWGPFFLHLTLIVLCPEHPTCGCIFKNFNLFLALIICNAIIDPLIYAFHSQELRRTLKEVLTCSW

Melanocortin receptor 3 [11] = molecular target: T2, Melanocortin receptor 3; assay: Agonist activity at human MC3R expressed in CHO cells assessed as cAMP accumulation at 1 uM relative to [125I]NDPalphaMSH; type: functional, cell-based
Melanocortin receptor 4 [12] = molecular target: T1, Melanocortin receptor 4; assay: Agonist activity at human MC4R expressed in CHO cells assessed as cAMP accumulation at 10 uM relative to [125I]NDPalphaMSH; type: functional, cell-based; details: filed as partial agonist
Melanocortin receptor 3 [13] = molecular target: T2, Melanocortin receptor 3; assay: Agonist activity at human MC3R expressed in CHO cells assessed as cAMP accumulation at […] relative to [125I]NDPalphaMSH; type: functional, cell-based
[14] = molecular target: T3, Melanocyte-stimulating hormone receptor; assay: Displacement of [125I]NDPalphaMSH from human cloned melanocortin receptor 1b expressed in CHO cells; type: cell-based; details: cho
Target sequence in this assay (Q01726 whole entry): as the sequence (Q01726 whole entry, looked up) above

Melanocortin receptor 3 [15] = molecular target: T2, Melanocortin receptor 3; assay: Displacement of [125I]NDPalphaMSH from human cloned MC3R expressed in CHO cells; type: cell-based; details: cho
Melanocortin receptor 5 [16] = molecular target: T4, Melanocortin receptor 5 (Homo sapiens, UniProt P33032); assay: Displacement of [125I]NDPalphaMSH from human cloned MC5R expressed in CHO cells; type: cell-based; details: cho
T4 sequence (P33032 whole entry): as the sequence (P33032 whole entry, looked up) above

Melanocortin receptor 4 [17] = molecular target: T1, Melanocortin receptor 4; assay: Inhibition of human cloned MC4R expressed in CHO cells at 2 uM relative to [125I]NDPalphaMSH; type: cell-based
Melanocortin receptor 3 [18] = molecular target: T2, Melanocortin receptor 3; assay: Agonist activity at human MC3R expressed in CHO cells assessed as cAMP accumulation; type: functional, cell-based; details: cho
Summary of the method: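 Dissociated CHO cells were spun 5 min and resuspended in Earle's balanced salt solution with 10 mM HEPES pH 7.5, 5 mM MgCl2, 1 mM glutamine and 1 mg/mL BSA. They were incubated 40 min at room temperature with compound (0.003–5000 nM) plus 0.6 mM IBMX, then lysed with 0.1 M HCl. cAMP was measured by Flashplate cAMP assay.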

Melanocortin receptor 5 [19] = molecular target: T4, Melanocortin receptor 5; assay: Agonist activity at human MC5R expressed in CHO cells assessed as cAMP accumulation; type: functional, cell-based; details: cho
[20] = molecular target: T3, Melanocyte-stimulating hormone receptor; assay: Agonist activity at human melanocortin receptor 1b expressed in CHO cells assessed as cAMP accumulation at 1 uM relative to [125I]NDPalphaMSH; type: functional, cell-based
Target sequence in this assay (Q01726 whole entry, looked up): as the sequence (Q01726 whole entry, looked up) above

Melanocortin receptor 4 [21] = molecular target: T1, Melanocortin receptor 4; assay: Agonist activity at human MC4R expressed in CHO cells assessed as cAMP accumulation at […] relative to [125I]NDPalphaMSH

CCCC[C@H](NC(C)=O)C(=O)N[C@H]1CC(=O)NCCCC[C@@H](C(N)=O)NC(=O)[C@H](Cc2c[nH]c3ccccc23)NC(=O)[C@@H]2CCCCN2C(=O)[C@H](Cc2ccc(-c3ccccc3)cc2)NC(=O)[C@H](Cc2c[nH]cn2)NC1=O
Activity (Melanocortin receptor 4 [1]): 41% | Ratio IC50 (Homo sapiens [2]): 8 | Ratio IC50 (Homo sapiens [3]): 1940 | Ratio IC50 [4]: 790

CCCC[C@H](NC(C)=O)C(=O)N[C@H]1CC(=O)NCCCC[C@@H](C(N)=O)NC(=O)[C@H](Cc2c[nH]c3ccccc23)NC(=O)[C@@H]2CCCCN2C(=O)[C@H](Cc2ccc(-c3ccccc3)cc2)NC(=O)[C@@H]2CCCN2C1=O
Activity (Melanocortin receptor 4 [5]): 9% | Activity (Melanocortin receptor 3 [6]): 8% | Ratio IC50 (Homo sapiens [2]): 430 | Ratio IC50 (Homo sapiens [3]): 1800 | Ratio IC50 [4]: 1060

CCCC[C@H](NC(C)=O)C(=O)N[C@H]1CC(=O)NCCCC[C@@H](C(N)=O)NC(=O)[C@H](Cc2c[nH]c3ccccc23)NC(=O)[C@@H]2CCCCN2C(=O)[C@H](Cc2ccc(-c3ccccc3)cc2)NC(=O)[C@@H]2CC3CCCCC3N2C1=O (some centres not stated)
Activity (Melanocortin receptor 3 [6]): 5% | Activity (Melanocortin receptor 4 [7]): 40% | Ratio IC50 (Homo sapiens [2]): > 5000 | Ratio IC50 (Homo sapiens [3]): > 5000 | Ratio IC50 [4]: > 5000

CCCC[C@H](NC(C)=O)C(=O)N[C@H]1CC(=O)NCCCC[C@@H](C(N)=O)NC(=O)[C@H](Cc2c[nH]c3ccccc23)NC(=O)[C@@H]2CCCN2C(=O)[C@H](Cc2ccc(-c3ccccc3)cc2)NC(=O)[C@@H]2CC3CCCCC3N2C1=O (some centres not stated)
Activity (Melanocortin receptor 3 [8]): 1% | Activity (Melanocortin receptor 4 [9]): 97% | Ratio IC50 (Homo sapiens [2]): 780 | Ratio IC50 (Homo sapiens [3]): 440 | Ratio IC50 [4]: 470

CCCC[C@H](NC(C)=O)C(=O)N[C@H]1CC(=O)NCCCC[C@@H](C(N)=O)NC(=O)[C@H](Cc2c[nH]c3ccccc23)NC(=O)[C@@H]2CCCCN2C(=O)[C@H](Cc2ccc(-c3ccccc3)cc2)NC(=O)[C@H](C(C)C)NC1=O
Activity [10]: 33% | Activity (Melanocortin receptor 3 [11]): 3% | Activity (Melanocortin receptor 4 [5]; filed as agonist): 77% | Ratio IC50 (Homo sapiens [2]): 670

CCCC[C@H](NC(C)=O)C(=O)N[C@H]1CC(=O)NCCCC[C@@H](C(N)=O)NC(=O)[C@H](Cc2c[nH]c3ccccc23)NC(=O)[C@@H]2CCCN2C(=O)[C@H](Cc2ccc(-c3ccccc3)cc2)NC(=O)[C@@H]2CCCN2C1=O
Activity (Melanocortin receptor 4 [12]): 40% | Activity (Melanocortin receptor 3 [13]): 2% | Ratio IC50 (Homo sapiens [2]): 720 | Ratio IC50 (Homo sapiens [3]): 217 | Ratio IC50 [4]: 340

CCCC[C@H](NC(C)=O)C(=O)N[C@H]1CC(=O)NCCCC[C@@H](C(N)=O)NC(=O)[C@H](Cc2c[nH]c3ccccc23)NC(=O)[C@@H]2CCCCN2C(=O)[C@H](CC2CCC(C3CCCCC3)CC2)NC(=O)[C@H]2CC3CCCCC3N2C1=O (some centres not stated) (Ac-[Nle]D[X3][X4][Pip]WK-NH2; lactam 2-7)
IC50 [14]: 1300 nM (antagonist) | IC50 (Melanocortin receptor 3 [15]): > 1000 nM | IC50 (Melanocortin receptor 5 [16]): 700 nM (antagonist) | inhibition (Melanocortin receptor 4 [17]): 25% | EC50 (Melanocortin receptor 3 [18]): > 500 nM | EC50 (Melanocortin receptor 5 [19]): > 500 nM | Activity [20]: 13% | Activity (Melanocortin receptor 4 [5]; filed as partial agonist): 39% | Ratio IC50 (Homo sapiens [2]): 1.8

CCCC[C@H](NC(C)=O)C(=O)N[C@H]1CC(=O)NCCCC[C@@H](C(N)=O)NC(=O)[C@H](Cc2c[nH]c3ccccc23)NC(=O)[C@@H]2CCCCN2C(=O)[C@H](Cc2ccc(-c3ccccc3)cc2)NC(=O)[C@@H]2Cc3ccccc3CN2C1=O
Activity (Melanocortin receptor 3 [13]): 10% | Ratio IC50 (Homo sapiens [2]): 260 | Ratio IC50 (Homo sapiens [3]): 1440 | Ratio IC50 [4]: 260 | Activity (Melanocortin receptor 4 [21]): 0%
